Compound activity: PubChem BioAssay, The Scripps Research Institute Molecular Screening Center
CHRM4 antagonist = human M4 muscarinic receptor antagonists, primary screen, CHO cells, Fluo-8 calcium fluorescence. AID 624125, 2012. hit rate 0.73% among 360,000. inhibition, % at 3 µM. CHO-hM4 cells, ACh EC80. Muscarinic acetylcholine receptor M4 (Homo sapiens), P08173;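 active = inhibition above its plate's cutoff, the mean inhibition of sample wells plus 3 SD, cut at about 27% in these data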
Target sequence (P08173 whole entry, looked up): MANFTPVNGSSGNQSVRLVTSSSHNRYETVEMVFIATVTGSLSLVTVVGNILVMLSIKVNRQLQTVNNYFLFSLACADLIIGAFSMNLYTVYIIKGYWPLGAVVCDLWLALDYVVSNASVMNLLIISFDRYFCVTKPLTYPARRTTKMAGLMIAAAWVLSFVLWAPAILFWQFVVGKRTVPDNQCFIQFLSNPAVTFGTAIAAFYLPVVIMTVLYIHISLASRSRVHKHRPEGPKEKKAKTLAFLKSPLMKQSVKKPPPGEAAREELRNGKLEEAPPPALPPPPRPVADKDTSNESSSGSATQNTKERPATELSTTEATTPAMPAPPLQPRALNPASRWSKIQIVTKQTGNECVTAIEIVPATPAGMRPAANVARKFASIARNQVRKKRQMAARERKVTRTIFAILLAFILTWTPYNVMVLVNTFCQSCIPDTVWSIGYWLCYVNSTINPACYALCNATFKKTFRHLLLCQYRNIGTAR
TAAR1 ag = human TAAR1 agonists, primary screen, Fluo-8 calcium fluorescence, CHO RD-HGA16 cells | activation, % at 3 µM | Trace amine-associated receptor 1 (Homo sapiens), Q96RJ0 | AID 624467, 2012 | hit rate 0.99% among 360,000 | vehicle wells 0%, saturating PEA agonist 100%;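 active = activation above the mean activation of all test compounds in the run plus 3 SD, cut at about 38% in these data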
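Test system: RD-HGA16 (CHO) cells co-expressing Gα16 and hTAAR1; dosing: one-point dosing at 3 µM (nominal); timing: 17-24 h seeding, 75 min 37 °C dye, 30 min RT; signal: kinetic Fluo-8 calcium fluorescence; read-out basis: % activation relative to PEA EC100 response; controls: DMSO and PEA EC100; replicates: n 1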
CHRM4 agonist = human M4 muscarinic receptor agonists, primary screen, CHO-K1 cells, Fluo-8 calcium fluorescence; Muscarinic acetylcholine receptor M4 (Homo sapiens), P08173; CHO-K1 hM4/Gqi5; vehicle 0%, full acetylcholine response 100%; activation, % at 3 µM; hit rate 0.14% among 360,000; AID 624127, 2012;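 active = activation above the run mean over all test wells plus 3 SD, cut at about 32% in these data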;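 also: peak over basal fluorescence ratio per well then scaled between controls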
CHRM4 PAM = human M4 muscarinic receptor positive allosteric modulators, primary screen, CHO-K1 cells, Fluo-8 calcium fluorescence; CHO-K1 hM4/Gqi5, ACh EC20; 0% = ACh EC20, 100% = maximal ACh; Muscarinic acetylcholine receptor M4 (Homo sapiens), P08173; activation, % at 3 µM; hit rate 0.4% among 360,000;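 active = activation above its plate's cutoff, the mean activation of sample wells plus 3 SD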
TAAR1 antagonist = human TAAR1 antagonists, primary screen, Fluo-8 calcium fluorescence, CHO RD-HGA16 cells; hit rate 1.5% among 360,000; inhibition, % at 3 µM; antagonist;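 active = inhibition above a per-plate cutoff, the mean inhibition of test compounds on that plate plus 3 SD, cut at about 49% in these data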
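test system = CHO RD-HGA16 cells bearing hTAAR1 | replication = singlicate | controls = DMSO-only wells and EC80 β-PEA-stimulated wells | reagent = EC80 β-phenethylamine stimulus | read-out basis = percent inhibition of PEA-evoked calcium signal, max/basal emission ratio | schedule = seeding 17-24 h prior, 75-min 37 °C, 30-min RT dye loading | signal = kinetic Fluo-8 calcium fluorescence measurement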
Numbers stand for hits; – = inactive; · = no result given. Hits are enriched below; roughly 3% of the tested compounds scored in any of these assays.

SMILES	CHRM4 antagonist	TAAR1 ag	CHRM4 agonist	CHRM4 PAM	TAAR1 antagonist
C[C@@H]1CN([C@H](C)CO)C(=O)CCCn2cc(nn2)CO[C@H]1CN(C)C(=O)Nc1ccccc1C(F)(F)F	–	–	–	–	–
Cc1cc(C(=O)CSc2nnc(-c3ccccc3)n2-c2ccccc2)c(C)n1-c1ncn[nH]1	–	–	–	25.9	–
O=C(c1ccc2c(c1)C(=O)NC2=O)c1ccc2c(c1)C(=O)NC2=O	·	–	·	·	–
Cc1cccc(C(=O)Nc2ccccc2C(=O)OCC(=O)Nc2ccc(C#N)cc2)c1	–	–	–	–	58.0
O=C(NCC1CCCO1)c1c(O)c2cccc3c2n(c1=O)CC3 (configuration not stated)	–	–	–	–	–
CCOc1ccc(NC(=O)C2CCCN(S(=O)(=O)c3ccc4c(c3)C(C)(C)C(=O)N4C)C2)cc1 (configuration not stated)	–	–	–	–	–
COc1ccc(C(=O)OCC(=O)c2c(N)n(C)c(=O)n(C)c2=O)c(OC)c1OC	–	–	–	–	–
CCOC(=O)[C@]12CCCC=C1N(Cc1ccco1)C(=O)[C@H](CC(=O)N1CCOCC1)C2	–	–	–	–	–
COc1ccc(-c2n[nH]c(C)c2-c2cscn2)c(O)c1	–	–	–	–	–
COc1ccc(CNC(=O)c2sc(=O)n(Cc3cc(Cl)ccc3OC)c2C)cc1	–	–	–	–	–
COCCNC(=O)c1cc(-c2ccccc2)n(CC2CC(c3ccc(OC)cc3)=NO2)n1 (configuration not stated)	–	–	–	–	52.9
C=CCN1C(=O)C(=Cc2ccc3c(c2)CCC3)SC1=S	–	–	–	–	–
O=C(c1ccccc1)c1ccc2nc(-c3ccc(NC(=O)c4ccccc4Br)cc3)[nH]c2c1	28.1	–	–	–	68.0
CN(CC#CC(O)(c1ccccc1)c1ccccc1)C(C)(C)C	92	–	–	–	–
COc1cc(OC)cc(C(=O)N2CCN(S(C)(=O)=O)CC2)c1	–	–	–	28	–
COc1cc(CN2CCN(C(c3ccccc3)c3ccccc3)CC2)cc(OC)c1OC	44.8	–	–	–	–
O=C1C=CC(=O)N1c1cccc(-c2ccccc2)c1	41.7	–	–	–	68.7
O=C(Cc1ccccc1)Nc1ccccc1Sc1ccccc1	–	–	–	–	–
COc1cc(C(=O)Nc2cccc(NC(=O)c3cccs3)c2)cc(OC)c1OC	–	–	–	–	51
COc1cc(/C=N/NC(=O)c2ccc(-c3ccccc3)cc2)cc(OC)c1OC	–	–	–	–	–
CCCCCCCCN1C(=O)[C@@H](CC(=O)N2CCN(C(=O)C3CC3)CC2)C[C@@]2(C(=O)OC)C1=C[C@H](C1CCCC1)O[C@@H]2C	·	–	·	·	–
CCOC(=O)N1CCN(C(=O)c2ccc(NC(C)=O)cc2)CC1	–	–	–	–	–
O=C(N/N=C/c1sc(N2CCOCC2)nc1-c1ccccc1)c1cccc(S(=O)(=O)N2CCCC2)c1	–	–	–	–	52
CN(c1ccc(C(=O)NCCc2ccccc2)cc1)S(C)(=O)=O	–	40.3	–	–	–
COc1ccc(OC2C(=O)N(Cc3ccc4c(c3)OCO4)C2c2cccs2)cc1 (configuration not stated)	–	–	–	–	56
SMILES	CHRM4 antagonist	TAAR1 ag	CHRM4 agonist	CHRM4 PAM	TAAR1 antagonist
CC(=O)N1CC(C)Sc2ccc(S(=O)(=O)NCCc3ccccc3)cc21 (configuration not stated)	–	43.6	–	–	–
COc1cc(NC(=O)C2=C(N3CCOCC3)/C(=C\c3ccc(N(C)C)cc3)CCC2)cc(OC)c1OC	–	–	–	21.4	–
O=c1oc2c3c4c(cc2c(C(F)(F)F)c1CCN1CCOCC1)CCCN4CCC3	29.4	41.0	–	–	–
COc1cc(NC(=O)C2(C)CCN2C(C)C)cc(OC)c1OC (configuration not stated)	–	–	–	–	–
COc1ccccc1NC(=O)CSCc1nc2ccccc2[nH]1	–	–	–	20.9	–
CC(CNC(=O)CCCn1ncn2c(cc3occc32)c1=O)c1ccccc1 (configuration not stated)	–	–	–	16	–
CCCCOC(=O)C1CN(c2ccccc2)N=C1C(C)=O (configuration not stated)	–	–	–	–	–
Cn1nc(C(=O)OCC(=O)c2ccccc2)c2ccccc2c1=O	–	–	–	–	–
COc1ccc(NC(=O)CCNC(=O)c2ccc([N+](=O)[O-])cc2)cc1S(=O)(=O)N1CCCCC1	–	–	–	22	–
N#Cc1ccc(/C=C/C(=O)c2ccc3c(c2)OCO3)cc1	–	–	–	17.4	–
Cc1ccnc2nc(C(=O)OCC(=O)NC3CCC(C)CC3)nn12 (configuration not stated)	–	–	–	–	–
COc1ccc(C2=NOC3(CC(=O)N(c4ccc(F)cc4)C3=O)C2)cc1 (configuration not stated)	–	–	–	35	–
CCNC(=O)CCSc1nnc(-c2ccncc2)o1	–	–	–	24	–
CCn1nc(C(=O)OCC(=O)N2CC(=O)Nc3ccccc32)c2ccccc2c1=O	–	–	–	23	–
O=C(N/N=C/c1ccc(C(F)(F)F)cc1)c1ccc(O)cc1	–	–	–	–	–
COc1ccc(NC(=O)N(C)C[C@H]2Oc3c(NC(=O)Nc4ccc5c(c4)OCO5)cccc3C(=O)N([C@H](C)CO)C[C@@H]2C)cc1	–	–	–	–	49.0
COC(=O)CCc1c(C)[nH]c(=S)[nH]c1=O	–	–	–	–	–
CCN1CCN(c2ncnc3scc(-c4ccc(C)c(C)c4)c23)CC1	26.6	–	–	–	–
Cc1ccc(S(=O)(=O)N2CCC(c3nnc(SCCN4CCCC4)n3C)CC2)cc1	–	–	–	–	–
CCOc1cccc(C=NNc2nc(=O)cc(C(=O)OC)s2)c1O	·	–	·	·	–
COc1ccc(C)cc1NC(=O)COC(=O)c1c(-c2ccccc2)noc1C	–	–	–	–	–
COc1cc2c(cc1NC(=O)CN1C(=O)NC3(CCc4ccccc43)C1=O)oc1ccccc12 (configuration not stated)	38	–	–	–	50
O=C(Nc1ccc(O)cc1)c1ccc(NC(=O)c2cccs2)cc1	–	–	–	–	–
O=C(Cn1cc(C(F)(F)F)ccc1=O)Nc1ccc2c(c1)OCO2	–	–	–	–	–
CNc1ccc(Br)cc(C(=O)/C=C/c2cc(OC)ccc2OC)c1=O	–	–	–	–	–
CC(=O)c1c(C)[nH]c(C(=O)CSc2nc3ccccc3n2C)c1C	–	–	–	–	55
CCc1ccc(C(O)c2ncc(-c3cccc(OC)c3)[nH]2)cc1 (configuration not stated)	–	·	–	–	·
